How the values were obtained:
Sphingosine kinase 2 = molecular target: T1, Sphingosine kinase 2 (Homo sapiens, UniProt Q9NRA0); assay: Inhibition of GST-tagged full length human recombinant SPHK2 expressed in baculovirus using sphingosine as substrate preincubated for 10 mins measured after 1 hr by ADP-quest assay
T1 sequence (Q9NRA0 whole entry): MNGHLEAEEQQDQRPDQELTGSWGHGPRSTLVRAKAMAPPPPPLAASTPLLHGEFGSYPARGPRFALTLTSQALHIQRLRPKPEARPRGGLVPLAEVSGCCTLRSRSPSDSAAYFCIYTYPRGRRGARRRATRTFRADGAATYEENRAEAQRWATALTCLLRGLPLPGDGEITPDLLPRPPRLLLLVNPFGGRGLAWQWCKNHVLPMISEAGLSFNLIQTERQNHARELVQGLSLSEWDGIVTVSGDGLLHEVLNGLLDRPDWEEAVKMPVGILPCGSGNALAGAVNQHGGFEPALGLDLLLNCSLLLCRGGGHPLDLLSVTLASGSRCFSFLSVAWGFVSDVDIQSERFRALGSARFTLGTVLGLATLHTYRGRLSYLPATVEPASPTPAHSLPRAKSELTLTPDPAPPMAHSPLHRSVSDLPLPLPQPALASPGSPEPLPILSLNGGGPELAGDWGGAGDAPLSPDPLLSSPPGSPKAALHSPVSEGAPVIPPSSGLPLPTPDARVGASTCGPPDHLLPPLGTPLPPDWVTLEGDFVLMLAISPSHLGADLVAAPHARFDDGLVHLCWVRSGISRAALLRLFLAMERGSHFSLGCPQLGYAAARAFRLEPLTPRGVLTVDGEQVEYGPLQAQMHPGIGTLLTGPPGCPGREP
Procedure, shortened: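 Human recombinant SphK1 or SphK2 with sphingosine substrate and ATP, tested in 384-well format. Enzyme was preincubated with compound for 10 min, then the reaction ran at 28 °C for 1 h. ADP Quest reagents A and B were added for 30 min at room temperature. Fluorescence was read at Ex 530/Em 590 nm. Values are mean of n = 3 in triplicate.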

Sphingosine kinase 1 = Sphingosine kinase 1 (Homo sapiens, UniProt Q9NYA1); assay: Inhibition of GST-tagged full length human recombinant SPHK1 expressed in baculovirus using sphingosine as substrate preincubated for 10 mins measured after 1 hr by ADP-quest assay
Chain of Sphingosine kinase 1 (Q9NYA1 whole entry): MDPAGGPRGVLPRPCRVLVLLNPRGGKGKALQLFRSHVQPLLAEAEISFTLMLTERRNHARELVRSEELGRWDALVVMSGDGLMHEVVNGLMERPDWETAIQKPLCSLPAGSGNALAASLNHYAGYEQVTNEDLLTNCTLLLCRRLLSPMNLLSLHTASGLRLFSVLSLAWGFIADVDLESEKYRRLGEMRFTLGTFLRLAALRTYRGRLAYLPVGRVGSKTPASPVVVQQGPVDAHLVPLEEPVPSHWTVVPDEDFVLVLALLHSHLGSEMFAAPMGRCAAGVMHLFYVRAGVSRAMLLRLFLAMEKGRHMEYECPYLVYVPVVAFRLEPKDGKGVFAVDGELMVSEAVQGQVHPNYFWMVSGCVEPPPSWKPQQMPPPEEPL

| IC50 (Sphingosine kinase 2) | IC50 (Sphingosine kinase 1) | SMILES |
| --- | --- | --- |
| 28.5 µM | 22 µM | O=C(N/N=C/c1ccc(OCc2ccccc2)cc1)c1cc(O)c(O)c(O)c1 |
| > 100 µM | > 100 µM | COc1ccc(COc2ccc(/C=N/NC(=O)c3cc(O)c(O)c(O)c3)cc2)cc1 |
| 65.4 µM | 45.8 µM | Cc1ccc(COc2cccc(/C=N/NC(=O)c3cc(O)c(O)c(O)c3)c2)cc1 |
| > 100 µM | > 100 µM | COc1cccc(COc2cccc(/C=N/NC(=O)c3cccc(O)c3)c2)c1 |
| > 100 µM | > 100 µM | O=C(N/N=C/c1cccc(OCc2ccccc2C(F)(F)F)c1)c1ccc(O)cc1 |
| 8.7 µM | 8.57 µM | COc1cccc(COc2cccc(/C=N/NC(=O)c3cc(O)c(O)c(O)c3)c2)c1 |
| 4.6 µM | 5 µM | COc1cccc(COc2cccc(/C=N/NC(=O)c3ccc(O)c(O)c3)c2)c1 |
| > 100 µM | > 100 µM | O=C(N/N=C/c1ccc(OCc2ccccc2C(F)(F)F)cc1)c1cc(O)cc(O)c1 |
| > 100 µM | > 100 µM | O=C(N/N=C/c1cccc(OCc2ccccc2C(F)(F)F)c1)c1cc(O)cc(O)c1 |
| > 100 µM | > 100 µM | O=C(N/N=C/c1cccc(OCc2ccccc2C(F)(F)F)c1)c1cccc(O)c1 |
| 62.2 µM | 35.2 µM | CC(C)(C)c1ccc(COc2cccc(/C=N/NC(=O)c3cc(O)c(O)c(O)c3)c2)cc1 |
| > 100 µM | > 100 µM | COc1cccc(COc2ccc(/C=N/NC(=O)c3cccc(O)c3)cc2)c1 |
| 11.4 µM | 16.5 µM | O=C(N/N=C/c1ccc(OCc2ccccc2C(F)(F)F)cc1)c1ccc(O)c(O)c1 |
| 58.8 µM | 36.8 µM | O=C(N/N=C/c1cccc(OCc2ccccc2Cl)c1)c1cc(O)c(O)c(O)c1 |
| > 100 µM | > 100 µM | COc1ccc(COc2cccc(/C=N/NC(=O)c3cc(O)c(O)c(O)c3)c2)cc1 |
| 78.7 µM | 52.1 µM | Cc1cccc(COc2cccc(/C=N/NC(=O)c3cc(O)c(O)c(O)c3)c2)c1 |

| IC50 (Sphingosine kinase 2) | IC50 (Sphingosine kinase 1) | SMILES |
| --- | --- | --- |
| > 100 µM | > 100 µM | O=C(N/N=C/c1ccc(OCc2ccccc2C(F)(F)F)cc1)c1cccc(O)c1 |
| > 100 µM | > 100 µM | O=C(N/N=C/c1cccc(OCc2ccccc2)c1)c1ccc2[nH]cnc2c1 |
| 17.8 µM | 27.7 µM | N#Cc1ccc(COc2ccc(/C=N/NC(=O)c3cc(O)c(O)c(O)c3)cc2)cc1 |
| 98.9 µM | > 100 µM | O=C(N/N=C/c1cccc(OCc2ccccc2F)c1)c1cc(O)c(O)c(O)c1 |
| 44.5 µM | 32.7 µM | Cc1ccc(COc2ccc(/C=N/NC(=O)c3cc(O)c(O)c(O)c3)cc2)cc1 |
| 15.1 µM | 15 µM | O=C(N/N=C/c1ccc(OCc2ccccc2C(F)(F)F)cc1)c1cc(O)c(O)c(O)c1 |
| 22.6 µM | 45.8 µM | N#Cc1cccc(COc2ccc(/C=N/NC(=O)c3cc(O)c(O)c(O)c3)cc2)c1 |
| > 100 µM | 85.3 µM | N#Cc1cccc(COc2cccc(/C=N/NC(=O)c3cc(O)c(O)c(O)c3)c2)c1 |
| 35.1 µM | 69.4 µM | N#Cc1ccc(COc2cccc(/C=N/NC(=O)c3cc(O)c(O)c(O)c3)c2)cc1 |
| 67.4 µM | > 100 µM | O=C(N/N=C/c1cccc(OCc2cccc(Cl)c2)c1)c1cc(O)c(O)c(O)c1 |
| > 100 µM | > 100 µM | COc1cccc(COc2cccc(/C=N/NC(=O)c3ccc(O)cc3)c2)c1 |
| 44.5 µM | > 100 µM | N#Cc1ccccc1COc1ccc(/C=N/NC(=O)c2cc(O)c(O)c(O)c2)cc1 |
| > 100 µM | > 100 µM | O=C(N/N=C/c1cccc(OCc2ccc(F)cc2)c1)c1cc(O)c(O)c(O)c1 |
| 22.1 µM | 16.3 µM | O=C(N/N=C/c1cccc(OCc2ccc(C(F)(F)F)cc2)c1)c1cc(O)c(O)c(O)c1 |
| > 100 µM | > 100 µM | O=C(N/N=C/c1cccc(OCc2cccc(F)c2)c1)c1cc(O)c(O)c(O)c1 |
| 26.3 µM |  | CCCCCCCCCCCCC/C=C/[C@@H](O)[C@H](CO)N(C)C [DIMETHYLSPINGOSINE] |

Reference: ChEMBL document CHEMBL3813598, “Development of hydroxy-based sphingosine kinase inhibitors and anti-inflammation in dextran sodium sulfate induced colitis in mice” (Bioorg Med Chem, 2016)
